# hK5 inh – human KLK5 protease inhibitors, primary screen, biochemical, 1536-well | Kallikrein-5 (Homo sapiens), Q9Y337 | inhibition, % at 5 µM | recombinant hK5, fluorogenic AMC substrate cleavage | 210,000 tested, 0.59% active;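 active = inhibition of 40% or more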;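 note: 0% = enzyme controls without compound and 100% = no-enzyme blanks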
# Wee1 stabilizer – Wee1 degradation inhibitors, primary screen, cell-based, HeLa, Wee1K328M-luciferase, luminescence | Wee1-like protein kinase (Homo sapiens), P30291 | HeLa Luc-Wee1K328M stability; 100% = proteasome inhibitor MG132 effect | reporter increase, % at 5 µM | 220,000 tested, 1.2% active | AID 1321, 2008;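 active = activation above the mean of all tested compounds plus 3 SD, set per screening run, cut at about 8.8% in these data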;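 note: cells exposed to compound for 20 h before luminescence read; 0% = DMSO alone and 100% = MG132 at 30 µM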
# Target sequence (P30291 whole entry K328M): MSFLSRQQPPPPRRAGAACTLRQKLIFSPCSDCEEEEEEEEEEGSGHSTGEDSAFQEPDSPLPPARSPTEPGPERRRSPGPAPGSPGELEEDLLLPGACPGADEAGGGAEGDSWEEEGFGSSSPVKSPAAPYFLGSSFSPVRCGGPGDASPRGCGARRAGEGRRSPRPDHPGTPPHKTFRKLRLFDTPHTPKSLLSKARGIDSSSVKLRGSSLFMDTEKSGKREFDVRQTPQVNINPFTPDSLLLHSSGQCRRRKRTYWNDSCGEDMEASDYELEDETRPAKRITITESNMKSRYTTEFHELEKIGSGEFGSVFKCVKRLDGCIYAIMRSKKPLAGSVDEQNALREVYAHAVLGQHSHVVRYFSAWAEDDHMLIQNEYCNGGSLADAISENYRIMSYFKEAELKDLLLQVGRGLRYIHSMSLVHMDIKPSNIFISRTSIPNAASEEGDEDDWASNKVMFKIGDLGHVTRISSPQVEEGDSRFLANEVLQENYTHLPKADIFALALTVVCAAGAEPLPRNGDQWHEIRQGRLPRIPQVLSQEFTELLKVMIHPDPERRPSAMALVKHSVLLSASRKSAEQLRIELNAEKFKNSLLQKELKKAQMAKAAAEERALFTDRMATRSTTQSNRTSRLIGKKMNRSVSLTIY
# Platelet DG rel – inhibitors of platelet dense granule secretion, primary screen, cell-based, MLPCN, human platelets; inhibition, %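 (compounds screened at 7.5 µM in platelet-rich plasma)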; 300,000 tested, 0.22% active; AID 1663, 2009; human platelet-rich plasma, SFLLRN dense granule ATP release, luminescence;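 active = mean replicate score, as percent of positive control, at or above 50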
# thrombin 1536 – human alpha-thrombin inhibitors, primary screen, counter-screen for coagulation protease inhibitor project, biochemical, 1536-well, fluorogenic AMC substrate; Prothrombin (Homo sapiens), P00734; Boc-VPR-AMC fluorogenic substrate cleavage; inhibition, % at 5 µM; 220,000 tested, 0.26% active; AID 1046, 2008;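 active = inhibition at or above 40%; inactive = inhibition below 40%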;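 note: 0% = enzyme with no compound and 100% = wells without enzyme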
#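 System: Human alpha-thrombin protein | Medium: pH 7.5 Tris (50 mM) with NaCl 150 mM, Tween 20 0.05% | Times: Enzyme reaction carried out at room temperature | Detection: AMC fluorescence, 355/460 nm | Evaluation: Percent inhibition scaled between no-compound controls and no-enzyme blanks | Benchmarks: Enzyme without compound as high, wells lacking enzyme as low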
# FXIIa inh – human FXIIa protease inhibitors, primary screen, biochemical, 1536-well | 220,000 tested, 0.3% active | Coagulation factor XII (Homo sapiens), P00748 | inhibition, % at 5 µM | purified FXIIa, Boc-QGR-AMC fluorogenic substrate, 2 h; in the data active = inhibition above about 40%;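 note: 0% = enzyme with no compound and 100% = blank without enzyme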
# FXIa inh – human FXIa protease inhibitors, primary screen, biochemical, 1536-well | Coagulation factor XI (Homo sapiens), P03951 | purified FXIa, Boc-Glu-Ala-Arg-AMC fluorogenic substrate | inhibition, % at 5 µM | 220,000 tested, 0.14% active | AID 798, 2007;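 active = inhibition of at least 40%; inactive = inhibition below 40%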;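 note: fluorescence of freed AMC excited at 355 nm; 0% = enzyme without compound and 100% = no enzyme blank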
# The depositor's hits bear a star; x = no result given. Most compounds without a hit are left out; they make up all but 1.8% or so of the library.
SMILES,hK5 inh,Wee1 stabilizer,Platelet DG rel,thrombin 1536,FXIIa inh,FXIa inh
O=C(c1ccco1)n1nc(-c2ccccc2)nc1NCc1ccco1,13,4,-1,15,-4,2
CC(C)Cn1c(-c2ccccc2)nc2ccccc2c1=O,-3,-2,x,1,42*,32
Cc1ccc(S(=O)(=O)n2[nH]c(=O)c(CCO)c2C)cc1,x,9.0*,-1,1,13,3
COc1ccc(N=N/C(=C\O)C(=O)c2ccco2)cc1,-1,-2,4,-9,10,-1
NNc1nc(-c2ccccc2)nc2sc3c(c12)CCCC3,-3,1,-3,-6,2,-3
CN1CCN(C(=O)c2ccc(C(F)(F)F)cc2)CC1,46*,-1,-18,25,24,28
Cc1cc(OC(=O)c2cccc(Cl)c2)c([N+](=O)[O-])c(=O)[nH]1,x,x,-12,x,x,x
COc1ccccc1NC(=O)c1csc2c1CCCC2,63*,0,-11,3,2,1
CN1C(=C2C(=O)OC(C)(C)OC2=O)Sc2ccccc21,-4,8.8*,1,2,11,-1
CCCCc1nc2cc(C(=O)N3CCC(OC)CC3)ccc2o1,x,x,4,x,x,x
CC(=O)NS(=O)(=O)c1ccc(N=c2ssc3c2-c2ccc(C)cc2NC3(C)C)cc1,-1,0,8,3,12,15
Cn1c(CNC(=O)c2ccc3c(c2)OCO3)nnc1SCC(=O)Nc1ccccc1F,x,x,14,x,x,x
Cn1c(CCNS(=O)(=O)c2ccccc2)nnc1SCc1cccnc1,x,x,9,x,x,x
c1ccc(-c2noc(CN3CCOCC3)n2)cc1,-3,1,-7,3,7,-4
CN(CC(=O)Nc1ccccc1Br)C(=O)C(Cc1ccccc1)NC(=O)c1ccccc1 (stereo not drawn),x,x,59*,x,x,x
O=C(COC(=O)CCC(=O)c1ccc(F)cc1)Nc1cccc(S(=O)(=O)N2CCCC2)c1,4,3,59*,-6,8,-1
O=C(CSc1nnc(CNC(=O)c2cccc(C(F)(F)F)c2)o1)NC1CCCCC1,x,x,-8,x,x,x
COc1ccc(CNC(=O)NC(C)(C)c2cccc(C(C)(C)NC(=O)NCc3ccc(OC)cc3)c2)cc1,44*,-1,-8,15,30,9
COc1ccc(-c2csc(NC(=O)CN3C(=O)CCC3=O)n2)cc1OC,-4,11*,-2,0,6,9
CCC(=O)c1ccc(OCC(=O)OCC(=O)Nc2c(C)n(C)n(-c3ccccc3)c2=O)cc1,x,x,4,x,x,x
CCOC(=O)Cn1nc(C)n(-c2ccc(F)cc2)c1=O,-24,2,10,2,-8,-6
O=C(CN1CCCN(Cc2ccc(F)cc2Cl)C1=O)NC1CCCCCCC1,104*,-3,4,12,24,7
Cc1cccc2cc(C(c3nnnn3CC3CCCO3)N3CCc4ccccc4C3)c(=O)[nH]c12 (stereo not drawn),43*,-1,x,15,23,6
O=C(Nc1ccc(S(=O)(=O)N2CCOCC2)cc1)c1cc(-c2ccccc2O)n[nH]1,-2,10*,1,-1,5,-1
CCNC(=O)C1CC(=O)N(CCCc2ccccc2)C(=Nc2ccccc2)S1 (stereo not drawn),-1,0,5,-5,11,0
SMILES,hK5 inh,Wee1 stabilizer,Platelet DG rel,thrombin 1536,FXIIa inh,FXIa inh
O=C(NC1=NCCS1)c1cccc(OC(F)F)c1,-3,11*,2,5,5,-7
COc1ccccc1NC(=O)CSc1nnnn1C,7,1,-6,-1,59*,33
CCOC(=O)c1c(C)n(C)c2ccc(OC)c(NC(=O)CN3CCSCC3)c12,21,-2,11,-7,5,-8
CCOC(=O)c1cc(-c2ccccc2)sc1NC(=O)CN1C(=O)NC(CC)(c2ccccc2)C1=O (stereo not drawn),40*,0,-2,14,18,16
NC1=NC(=O)/C(=C\C=C\c2ccccc2)S1,55*,-3,1,15,4,6
CCO[C@H]1OC(C(N)=O)=C[C@@H](c2coc3ccccc3c2=O)[C@@H]1CCCO,0,9.2*,-2,-4,8,-1
COc1ccc(C(=O)NCCNc2ccc([N+](=O)[O-])cc2)cc1OC,x,x,-6,x,x,x
N#Cc1nc(COc2ccc(Cl)cc2)oc1N1CCN(Cc2ccccc2)CC1,6,1,-13,-8,-5,-8
NS(=O)(=O)c1ccc(NNC(=O)c2sccc2Cl)cc1,29,1,-10,30,41*,22
O=C(OCC(=O)N1CCCc2ccccc21)c1ccc(Cl)nc1,29,1,-12,28,47*,14
CCn1c(C(C)NC(C)=O)nc2ccccc21 (stereo not drawn),57*,-2,1,21,3,5
CC1(C)Cc2ccccc2-c2n[nH]c(=S)n21,-21,9.5*,2,-4,14,6
Cc1ccc(S(=O)(=O)N(Cc2ccccc2)c2ccccc2C(=O)NCc2ccco2)cc1,-3,0,-1,-2,47*,-7
CN(C)c1ccc(C(=O)OCC(=O)c2cccs2)cc1,-12,9.0*,13,-2,6,0
COc1cc(/C=N/NC(=O)/C(=C/c2ccccc2)CCO)ccc1O,11,3,56*,5,14,10
Cc1ccc(S(=O)(=O)NCCCN2CCCC2)cc1,x,x,-4,x,x,x
CCCCn1nc(CC(=O)O)c2ccccc2c1=O,2,-1,-10,-4,-3,-10
COc1ccc2oc(C(=O)C3CC3)c(N)c2c1,-22,9.6*,2,3,-9,-3
Cc1ccc(C(=O)N/N=C\c2c(C)nn(-c3ccccc3)c2Cl)cn1,41*,0,30,12,10,10
COc1ccc(CNC(=O)CCS(=O)(=O)c2cccc3nonc23)cc1,0,4,x,-3,14,0
CC(C)n1cc(C(=O)N2CCCC(N3CCN(c4cccc(Cl)c4)CC3)C2)cn1 (stereo not drawn),x,x,1,x,x,x
O=C(CCCN1C(=O)/C(=C/c2ccccc2Cl)SC1=S)NNC(=O)c1ccc(Cl)cc1Cl,-2,-3,53*,-6,1,-3
CC(OC(=O)c1ccc2c(c1)OCCO2)C(=O)c1ccccc1 (stereo not drawn),x,x,9,x,x,x
O=C(CN(CC1CCCO1)C(=O)CCC(=O)Nc1ccccn1)NCC1CCCO1 (stereo not drawn),-16,1,-3,0,9,-6
Cc1nnc(NC(=O)CSc2nc3ccccc3o2)s1,0,-2,-1,-3,2,-8

# Source: PubChem
